Read-outs that look alike come from different tables or passages of the source. One block for each molecule: values may come before it.
Columns and labels:
human neutrophils [1] = assay: Desensitization of human neutrophil chemotaxis toward WKYMVm; type: cell-based; conditions: 0.5 h, read-out: Chemotaxis IC50
human neutrophils [2] = assay: Human neutrophil chemotaxis; type: cell-based; conditions: read-out: Chemotaxis EC50
Procedure, shortened: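 Neutrophils from healthy-donor blood purified by dextran sedimentation, Histopaque 1077 gradient and hypotonic red-cell lysis, then washed twice into Ca/Mg-free HBSS; preparations >95% pure by light microscopy and >98% viable by trypan blue.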

[3] = tested on: CFA-induced rheumatoid arthritis in rats; assay: Incapacitance test in CFA-induced rheumatoid arthritis; type: in vivo, rat; conditions: for Δ Weight (incapacitance test): day 14 after CFA
[4] = tested on: CFA-induced rheumatoid arthritis in rats; assay: Paw pressure test in CFA-induced rheumatoid arthritis; type: in vivo, rat
FPR2 [5] = molecular target: T1, FPR2 (Homo sapiens, UniProt P25090); assay: Ca2+ mobilization in FPR2-transfected HL60 cells; type: cell-based
T1 sequence (P25090 1-351): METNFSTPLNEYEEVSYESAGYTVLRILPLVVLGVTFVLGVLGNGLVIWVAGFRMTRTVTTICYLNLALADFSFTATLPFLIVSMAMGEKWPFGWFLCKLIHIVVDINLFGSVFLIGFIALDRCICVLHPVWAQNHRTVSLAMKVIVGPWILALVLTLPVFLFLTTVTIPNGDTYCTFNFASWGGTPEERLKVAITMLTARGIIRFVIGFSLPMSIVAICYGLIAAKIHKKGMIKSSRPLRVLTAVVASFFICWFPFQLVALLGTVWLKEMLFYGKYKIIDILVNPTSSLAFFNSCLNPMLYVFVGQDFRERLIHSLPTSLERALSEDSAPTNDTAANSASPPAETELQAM

FPR1 [6] = molecular target: T2, FPR1 (Homo sapiens, UniProt P21462); assay: Ca2+ mobilization in FPR1-transfected HL60 cells; type: cell-based
T2 sequence (P21462 1-350): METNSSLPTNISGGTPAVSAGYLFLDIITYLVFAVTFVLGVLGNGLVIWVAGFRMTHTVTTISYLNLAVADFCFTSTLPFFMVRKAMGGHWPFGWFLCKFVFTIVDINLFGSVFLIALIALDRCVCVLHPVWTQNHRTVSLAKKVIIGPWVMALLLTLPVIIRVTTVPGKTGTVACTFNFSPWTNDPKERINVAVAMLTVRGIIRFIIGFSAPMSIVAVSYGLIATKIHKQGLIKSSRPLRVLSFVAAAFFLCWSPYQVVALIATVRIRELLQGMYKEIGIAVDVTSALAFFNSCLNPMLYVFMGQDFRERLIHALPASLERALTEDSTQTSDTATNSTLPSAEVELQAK

[7] = tested on: collagen-induced arthritis and antigen-induced arthritis; conditions: 30 mg/kg i.p., mice, both models; cited from earlier work
FPR1 [8] = molecular target: T2, FPR1; conditions: read-out: FPR1 EC50; EC10; cited from earlier work
FPR2 [9] = molecular target: T1, FPR2; conditions: read-out: FPR2 EC50; EC10; cited from earlier work
FPR3 = conditions: read-out: FPR3 EC50; EC10; cited from earlier work

EC50 (human neutrophils [2]): 0.02 ± 0.004 µM
preference for FPR2 versus FPR1 (FPR2 [5]; ratio of EC50 values): 10 fold
Structure (SMILES): COc1cccc(-c2cc(C#N)c(=O)n(CC(=O)Nc3ccc(Br)cc3)c2C)c1 [Compound 2a, N-(4-Bromophenyl)-2-[3-cyano-5-(3-methoxyphenyl)-6-methyl-2-oxopyridin-1(2H)-yl]acetamide]
IC50 (human neutrophils [1]): 6.1 ± 1.1 µM
effect on postural unbalance (incapacitance test) ([3]; 10 and 30 mg/kg p.o., between 15 and 60 min after administration): significantly reduced the postural unbalance
effect on pain threshold (paw pressure test) ([4]; 10 mg/kg p.o., day 14 after CFA): effective between 30 and 60 min
pain threshold (paw pressure test) ([4]; 30 mg/kg p.o., day 14 after CFA, 15 to 45 min, CFA + vehicle 37.5 ± 1 g): 63.3 ± 2 g

EC50 (FPR1 [6]): 1 ± 0.2 µM
EC50 (FPR2 [5]): 0.48 ± 0.08 µM
Structure (SMILES): COc1ccc(-c2cc(C#N)c(=O)n(CC(=O)Nc3ccc(Br)cc3)c2C)cc1 [Compound 2b, N-(4-Bromophenyl)-2-[3-cyano-5-(4-methoxyphenyl)-6-methyl-2-oxopyridin-1(2H)-yl]acetamide]

EC50 (FPR1 [6]): 33.2 ± 4.9 µM
EC50 (human neutrophils [2]): 0.06 ± 0.015 µM
EC50 (FPR2 [5]): 0.6 ± 0.2 µM
Structure (SMILES): COc1ccc(-c2cc(C#N)c(=O)n(CC(=O)Nc3ccc(Br)cc3)c2C)cc1OC [Compound 2c, N-(4-Bromophenyl)-2-[3-cyano-5-(3,4-dimethoxyphenyl)-6-methyl-2-oxopyridin-1(2H)-yl]acetamide]
IC50 (human neutrophils [1]): 18.8 ± 3.2 µM

EC50 (FPR1 [6]; read-out: FPR1-HL60 EC50, Ca2+ mobilization, mean of three independent experiments, N.A. = no activity (efficacy < 20% and EC50 < 50 μM as printed)): 3 µM
EC50 (human neutrophils [2]): 0.013 ± 0.001 µM
Structure (SMILES): CCOC(=O)c1cc(C#N)c(=O)n(CC(=O)Nc2ccc(Br)cc2)c1C [Compound 2d, 1-[(4-Bromophenylcarbamoyl)-methyl]-5-cyano-2-methyl-6-oxo-1,6-dihydropyridine-3-carboxylic acid ethyl ester]
IC50 (human neutrophils [1]): 8.4 ± 1.2 µM

EC50 (FPR1 [6]): 0.4 ± 0.1 µM
preference for FPR1 (FPR1 [6]; FPR1 versus FPR2 EC50): about 72 fold
EC50 (FPR2 [5]): 28.9 ± 2.7 µM
Structure (SMILES): CCOC(=O)c1cc(C(=O)Nc2cccc(OC)c2)c(=O)n(CC(=O)Nc2ccc(Br)cc2)c1C [Compound 6a, 1-[(4-Bromophenylcarbamoyl)methyl]-5-(3-methoxyphenylcarbamoyl)-2-methyl-6-oxo-1,6-dihydropyridine-3-carboxylic acid ethyl ester]

EC50 (FPR1 [6]): 7.9 ± 1.4 µM
EC50 (FPR2 [5]): 16.4 ± 3.3 µM
Structure (SMILES): CCOC(=O)c1cc(C(=O)Nc2ccc(OC)cc2)c(=O)n(CC(=O)Nc2ccc(Br)cc2)c1C [Compound 6b, 1-[(4-Bromophenylcarbamoyl)methyl]-5-(4-methoxyphenylcarbamoyl)-2-methyl-6-oxo-1,6-dihydropyridine-3-carboxylic acid ethyl ester]

EC50 (FPR1 [6]): 1.4 ± 0.4 µM
EC50 (FPR2 [5]): 1.8 ± 0.21 µM
Structure (SMILES): COc1cccc(NC(=O)c2cc(-c3ccncc3)c(C)n(CC(=O)Nc3ccc(Br)cc3)c2=O)c1 [Compound 6c, 1-[(4-Bromophenylcarbamoyl)methyl]-2-methyl-6-oxo-1,6-dihydro-[3,4′]bipyridinyl-5-carboxylic acid (3-methoxyphenyl) amide]

EC50 (FPR1 [6]): 3.9 ± 1.2 µM
EC50 (FPR2 [5]): 0.31 ± 0.09 µM
Structure (SMILES): COc1cccc(NC(=O)c2cc(C#N)c(=O)n(CC(=O)Nc3ccc(Br)cc3)c2C)c1 [Compound 9a, 1-[(4-Bromophenylcarbamoyl)methyl]-5-cyano-2-methyl-6-oxo-1,6-dihydro-pyridine-3-carboxylic acid (3-methoxyphenyl) amide]

EC50 (FPR1 [6]): 0.96 ± 0.39 µM
EC50 (FPR2 [5]): 0.44 ± 0.12 µM
Structure (SMILES): COc1ccc(NC(=O)c2cc(C#N)c(=O)n(CC(=O)Nc3ccc(Br)cc3)c2C)cc1 [Compound 9b, 1-[(4-Bromophenylcarbamoyl)methyl]-5-cyano-2-methyl-6-oxo-1,6-dihydro-pyridine-3-carboxylic acid (4-methoxyphenyl) amide]

EC50 (FPR1 [6]): 5.5 ± 1.6 µM
EC50 (FPR2 [5]): 4.1 ± 1.3 µM
Structure (SMILES): CCCn1ccc(=O)n(CC(=O)Nc2ccc(Br)cc2)c1=O [Compound 11d, N-(4-Bromophenyl)-2-(2,6-dioxo-3-propyl-3,6-dihydropyrimidin-1(2H)-yl)acetamide]

Structure (SMILES): CC(C)c1c(NC(=O)Nc2ccc(Cl)cc2)c(=O)n(-c2ccccc2)n1C [Cpd43]
effect on arthritis disease severity [7]: significantly reduced disease severity

Structure (SMILES): COc1cccc(Nc2c(C(C)=O)c(C)nn(CC(=O)Nc3ccc(Br)cc3)c2=O)c1 [EC10]
EC50 (FPR1 [8]): 0.045 µM
EC50 (FPR2 [9]): 0.17 µM
Δ Weight (incapacitance test) ([3]; 10 and 30 mg/kg p.o., 15 to 60 min, CFA + vehicle 62.8 ± 3.1 g): 40.2 ± 1.1 g
effect on pain threshold (paw pressure test) ([4]; 10 and 30 mg/kg p.o., between 15 and 60 min, similar efficacy as EC3): increased the pain threshold
EC50 (FPR3): 0.21 µM

Structure (SMILES): CC(C)Cc1ccc(C(C)C(=O)O)cc1 (centres unmarked) [Ibuprofen, ibuprofen, reference compound]
Δ Weight (incapacitance test) ([3]; 100 mg kg−1 p.o., 15 to 30 min, CFA + vehicle 62.6 ± 2.5 g): 34.7 ± 6.1 g

Reference: paper PMC7409366 (Bioorganic chemistry, 2020)
